Test results: ChEMBL document CHEMBL4689842, “EUbOPEN Chemogenomics Library wave 1” (2021)
“And” between values parts separate entries of the source, which are not always exact repeats. Equal entries are not always repeated.

System: U2OS
Experiment: Multiplex assay against U2OS
Type: toxicity, cell-based
Conditions: human
Summary of the method: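 With compound added, live cells were imaged on a CQ1 microscope at 37°C and 5% CO2; staining with Hoechst33342, BioTracker Green Microtubule Cytoskeleton Dye, MitoTracker Red and Annexin V Alexa Fluor 680 had been done at seeding. The CellPathfinder machine-learning gating scheme split cells into Hoechst high-intensity objects or normal cells, normal cells into healthy, pyknosed or fragmented nuclei, and pyknosed cells into mitotic or apoptotic. The tubulin, mitochondrial-mass and membrane-permeability phenotypes are per cents of healthy-nucleus cells.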

[1] = 12 h, 1 µM, compound concentration 1 uM, replicate 1
[2] = 12 h, 1 µM, compound concentration 1 uM, replicate 2
[3] = 12 h, 10 µM, compound concentration 10 uM, replicate 1
[4] = 12 h, 10 µM, compound concentration 10 uM, replicate 2
[5] = 24 h, 1 µM, compound concentration 1 uM, replicate 1
[6] = 24 h, 1 µM, compound concentration 1 uM, replicate 2
[7] = 24 h, 10 µM, compound concentration 10 uM, replicate 1
[8] = 24 h, 10 µM, compound concentration 10 uM, replicate 2
[9] = 48 h, 1 µM, compound concentration 1 uM, replicate 1
[10] = 48 h, 1 µM, compound concentration 1 uM, replicate 2
[11] = 48 h, 10 µM, compound concentration 10 uM, replicate 1
[12] = 48 h, 10 µM, compound concentration 10 uM, replicate 2

Cc1csc2c(N[C@@H](C)CN3CCN(S(=O)(=O)c4ccc(Cl)c(Cl)c4)CC3)ncnc12
Population Apoptotic (%) [1]: 70%
Population Fragmented Nuclei (%) [1]: 14%
Population Healthy Nuclei (%) [1]: 66%
Population Hoechst High Intensity Objects (%) [1]: 8%
Population Membrane Permeable-Phenotype (%) [1]: 4%
Population Mitochondria Different-Phenotype (%) [1]: 31%
Population Mitotic Cells (%) [1]: 30%
Population Normal (%) [1]: 91%
Population Pyknosed Nuclei (%) [1]: 19%
Population Tubulin-Different-Phenotype (%) [1]: 50%
Total Cell Count [1]: 158
Population Apoptotic (%) [2]: 16%
Population Fragmented Nuclei (%) [2]: 5%
Population Healthy Nuclei (%) [2]: 84%
Population Hoechst High Intensity Objects (%) [2]: 5%
Population Membrane Permeable-Phenotype (%) [2]: 6%
Population Mitochondria Different-Phenotype (%) [2]: 33%
Population Mitotic Cells (%) [2]: 83%
Population Normal (%) [2]: 95%
Population Pyknosed Nuclei (%) [2]: 10%
Population Tubulin-Different-Phenotype (%) [2]: 47%
Total Cell Count [2]: 48
Population Apoptotic (%) [3]: 53%
Population Fragmented Nuclei (%) [3]: 15%
Population Healthy Nuclei (%) [3]: 57%
Population Hoechst High Intensity Objects (%) [3]: 9%
Population Membrane Permeable-Phenotype (%) [3]: 55%
Population Mitochondria Different-Phenotype (%) [3]: 100%
Population Mitotic Cells (%) [3]: 46%
Population Normal (%) [3]: 90%
Population Pyknosed Nuclei (%) [3]: 27%
Population Tubulin-Different-Phenotype (%) [3]: 100%
Total Cell Count [3]: 114
Population Apoptotic (%) [4]: 75%
Population Fragmented Nuclei (%) [4]: 12%
Population Healthy Nuclei (%) [4]: 67%
Population Hoechst High Intensity Objects (%) [4]: 4%
Population Membrane Permeable-Phenotype (%) [4]: 56%
Population Mitochondria Different-Phenotype (%) [4]: 98%
Population Mitotic Cells (%) [4]: 25%
Population Normal (%) [4]: 95%
Population Pyknosed Nuclei (%) [4]: 19%
Population Tubulin-Different-Phenotype (%) [4]: 98%
Total Cell Count [4]: 60
Population Apoptotic (%) [5]: 73%
Population Fragmented Nuclei (%) [5]: 7%
Population Healthy Nuclei (%) [5]: 78%
Population Hoechst High Intensity Objects (%) [5]: 8%
Population Membrane Permeable-Phenotype (%) [5]: 10%
Population Mitochondria Different-Phenotype (%) [5]: 27%
Population Mitotic Cells (%) [5]: 26%
Population Normal (%) [5]: 91%
Population Pyknosed Nuclei (%) [5]: 13%
Population Tubulin-Different-Phenotype (%) [5]: 45%
Total Cell Count [5]: 175
Population Apoptotic (%) [6]: 60%
Population Fragmented Nuclei (%) [6]: 11%
Population Healthy Nuclei (%) [6]: 73%
Population Hoechst High Intensity Objects (%) [6]: 4%
Population Membrane Permeable-Phenotype (%) [6]: 11%
Population Mitochondria Different-Phenotype (%) [6]: 25%
Population Mitotic Cells (%) [6]: 40%
Population Normal (%) [6]: 95%
Population Pyknosed Nuclei (%) [6]: 14%
Population Tubulin-Different-Phenotype (%) [6]: 23%
Total Cell Count [6]: 64
Population Apoptotic (%) [7]: 95%
Population Fragmented Nuclei (%) [7]: 18%
Population Healthy Nuclei (%) [7]: 44%
Population Hoechst High Intensity Objects (%) [7]: 5%
Population Membrane Permeable-Phenotype (%) [7]: 75%
Population Mitochondria Different-Phenotype (%) [7]: 100%
Population Mitotic Cells (%) [7]: 4%
Population Normal (%) [7]: 94%
Population Pyknosed Nuclei (%) [7]: 36%
Population Tubulin-Different-Phenotype (%) [7]: 100%
Total Cell Count [7]: 119
Population Apoptotic (%) [8]: 80%
Population Fragmented Nuclei (%) [8]: 15%
Population Healthy Nuclei (%) [8]: 57%
Population Hoechst High Intensity Objects (%) [8]: 4%
Population Membrane Permeable-Phenotype (%) [8]: 80%
Population Mitochondria Different-Phenotype (%) [8]: 97%
Population Mitotic Cells (%) [8]: 19%
Population Normal (%) [8]: 95%
Population Pyknosed Nuclei (%) [8]: 26%
Population Tubulin-Different-Phenotype (%) [8]: 97%
Total Cell Count [8]: 72
Population Apoptotic (%) [9]: 77%
Population Fragmented Nuclei (%) [9]: 8%
Population Healthy Nuclei (%) [9]: 79%
Population Hoechst High Intensity Objects (%) [9]: 3%
Population Membrane Permeable-Phenotype (%) [9]: 8%
Population Mitochondria Different-Phenotype (%) [9]: 16%
Population Mitotic Cells (%) [9]: 22%
Population Normal (%) [9]: 96%
Population Pyknosed Nuclei (%) [9]: 11%
Population Tubulin-Different-Phenotype (%) [9]: 30%
Total Cell Count [9]: 243
Population Apoptotic (%) [10]: 25%
Population Fragmented Nuclei (%) [10]: 12%
Population Healthy Nuclei (%) [10]: 82%
Population Hoechst High Intensity Objects (%) [10]: 4%
Population Mitochondria Different-Phenotype (%) [10]: 12%
Population Mitotic Cells (%) [10]: 75%
Population Normal (%) [10]: 95%
Population Pyknosed Nuclei (%) [10]: 4%
Population Tubulin-Different-Phenotype (%) [10]: 20%
Total Cell Count [10]: 89
Population Apoptotic (%) [11]: 87%
Population Fragmented Nuclei (%) [11]: 25%
Population Healthy Nuclei (%) [11]: 30%
Population Hoechst High Intensity Objects (%) [11]: 8%
Population Membrane Permeable-Phenotype (%) [11]: 78%
Population Mitochondria Different-Phenotype (%) [11]: 96%
Population Mitotic Cells (%) [11]: 12%
Population Normal (%) [11]: 91%
Population Pyknosed Nuclei (%) [11]: 43%
Population Tubulin-Different-Phenotype (%) [11]: 100%
Total Cell Count [11]: 159
Population Apoptotic (%) [12]: 92%
Population Fragmented Nuclei (%) [12]: 15%
Population Healthy Nuclei (%) [12]: 50%
Population Hoechst High Intensity Objects (%) [12]: 7%
Population Membrane Permeable-Phenotype (%) [12]: 84%
Population Mitochondria Different-Phenotype (%) [12]: 97%
Population Mitotic Cells (%) [12]: 7%
Population Normal (%) [12]: 92%
Population Pyknosed Nuclei (%) [12]: 34%
Population Tubulin-Different-Phenotype (%) [12]: 97%
Total Cell Count [12]: 91

CCn1c(=O)c(-c2ccc(Cl)cc2Cl)cc2cnc(Nc3ccc(N4CCNCC4)c(F)c3)nc21
Population Apoptotic (%) [3]: 97% and 89% and 38%
Population Normal (%) [3]: 31% and 45% and 92%
Total Cell Count [3]: 204 and 465 and 202
Population Apoptotic (%) [4]: 100% and 88% and 46%
Population Fragmented Nuclei (%) [4]: 44% and 21% and 19%
Population Membrane Permeable-Phenotype (%) [4]: 71% and 78%
Population Normal (%) [4]: 50% and 40% and 80%
Total Cell Count [4]: 206 and 130 and 83
Population Apoptotic (%) [7]: 87% and 91% and 60%
Population Fragmented Nuclei (%) [7]: 22% and 8%
Population Normal (%) [7]: 40% and 34% and 89%
Population Pyknosed Nuclei (%) [7]: 50% and 40% and 25%
Total Cell Count [7]: 436 and 206 and 232
Population Apoptotic (%) [8]: 100% and 53%
Population Fragmented Nuclei (%) [8]: 41% and 39%
Population Healthy Nuclei (%) [8]: 31% and 45% and 50%
Population Pyknosed Nuclei (%) [8]: 26% and 15% and 27%
Population Tubulin-Different-Phenotype (%) [8]: 84% and 86% and 29%
Total Cell Count [8]: 225 and 118 and 97
Population Apoptotic (%) [11]: 90%
Population Fragmented Nuclei (%) [11]: 48%
Population Healthy Nuclei (%) [11]: 10%
Population Hoechst High Intensity Objects (%) [11]: 59%
Population Membrane Permeable-Phenotype (%) [11]: 75%
Population Mitochondria Different-Phenotype (%) [11]: 62%
Population Mitotic Cells (%) [11]: 9%
Population Normal (%) [11]: 40%
Population Pyknosed Nuclei (%) [11]: 41%
Population Tubulin-Different-Phenotype (%) [11]: 75%
Total Cell Count [11]: 620
Population Apoptotic (%) [12]: 100%
Population Fragmented Nuclei (%) [12]: 43%
Population Healthy Nuclei (%) [12]: 26%
Population Hoechst High Intensity Objects (%) [12]: 56%
Population Membrane Permeable-Phenotype (%) [12]: 100%
Population Mitochondria Different-Phenotype (%) [12]: 91%
Population Mitotic Cells (%) [12]: 0%
Population Normal (%) [12]: 43%
Population Pyknosed Nuclei (%) [12]: 30%
Population Tubulin-Different-Phenotype (%) [12]: 91%
Total Cell Count [12]: 227
